This is an account of results in ChEMBL document CHEMBL1123121, “Aminotetralone analogues of ketamine: synthesis and evaluation of hypnotic and locomotor properties in mice” (1985).

Each structure is given as a SMILES string.

The experiment concerns Mus musculus. The experiment is described as follows: Ability to cause […] in mice represented as no. of counts for each animal for a total of 90 min when 100 mg/kg dose was administered intraperitoneally. Type of experiment: functional. The following applies: route intraperitoneal. An outline of the steps:
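Mice given the compound intraperitoneally at 100 mg kg-1, dissolved in distilled water; controls received 0.2 mL normal saline. Each mouse was placed on an electronic activity monitor and its counts were recorded for 90 min after injection. Counts per minute were taken as total counts divided by 90. Six animals per group, mean ± SEM, groups compared by Duncan's multiple-range test. Experiments were run between 13.00 and 17.00 h at 20-24 °C.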
Regarding `CNC1(C)C(=O)CCc2ccccc21` (stereo unspecified), the Counts was determined as 25.8 min⁻¹.

On to `CN(C)C1(C)C(=O)CCc2ccccc21` (stereo unspecified), for which the Counts was found to be 22.9 min⁻¹.

Molecule `CN(C)C1(C)c2ccccc2CCC1O` (stereo unspecified) showed a Counts of 37.5 min⁻¹.

In turn, `CC1(N)C(=O)CCc2ccccc21` (stereo unspecified) had a Counts of 27.2 min⁻¹.

Regarding `CNC1(C)c2ccccc2CCC1O` (stereo unspecified), the Counts amounted to 20.2 min⁻¹.

Turning to `CC1(N)c2ccccc2CCC1O` (stereo unspecified), the Counts came to 16.2 min⁻¹.

As for `CC1(N)CCc2ccccc2C1=O` (stereo unspecified), the Counts amounted to 60.6 min⁻¹.

The molecule `CC1(N2CCCCC2)c2ccccc2CCC1O` (stereo unspecified) gave a Counts of 21.6 min⁻¹.

The molecule `CN(C)C1(C)CCc2ccccc2C1=O` (stereo unspecified) gave a Counts of 67.1 min⁻¹.

The molecule `CC1(N2CCCCC2)C(=O)CCc2ccccc21` (stereo unspecified) yielded a Counts of 4.4 min⁻¹.

`CNC1(c2ccccc2Cl)CCCCC1=O` (stereo unspecified) [KETAMINE] gave a Counts of 94.3 min⁻¹.
